# Experimental data published in ChEMBL document CHEMBL1145462, “In vivo pharmacodynamic activity of the glycopeptide dalbavancin” (Antimicrob Agents Chemother, 2007).
# How the values were obtained:
# Staphylococcus aureus [1] = assay: Bactericidal activity against […] Staphylococcus aureus ATCC 29213 infected neutropenic Swiss ICR mouse thigh infection model assessed as drug level causing 2-log reduction of bacterial count at 10 mg/kg, ip dosed every 72 hrs; format: functional; conditions: route intraperitoneal
# Streptococcus pneumoniae [2] = assay: AUC/MIC ratio of Streptococcus pneumoniae 1325 infected neutropenic mouse thigh infection model at 1.46 mg/kg, ip administered every 24 hrs by static effect experiment; format: functional; conditions: route intraperitoneal
# Streptococcus pneumoniae [3] = assay: AUC/MIC ratio of Streptococcus pneumoniae 1329 infected neutropenic mouse thigh infection model at 0.90 mg/kg, ip administered every 24 hrs by static effect experiment; format: functional; conditions: dose 0.9 mg/kg; route intraperitoneal
# Staphylococcus aureus [4] = assay: AUC/MIC ratio of methicillin-resistant Staphylococcus aureus infected neutropenic mouse thigh infection model at 37.7 mg/kg, ip administered every 24 hrs by static effect experiment; format: functional; conditions: route intraperitoneal
# Staphylococcus aureus [5] = assay: AUC/MIC ratio of Staphylococcus aureus 307109 infected neutropenic mouse thigh infection model at 31 mg/kg, ip administered every 72 hrs by static effect experiment; format: functional; conditions: route intraperitoneal
# Streptococcus pneumoniae [6] = assay: AUC/MIC ratio of Streptococcus pneumoniae 1325 infected neutropenic mouse thigh infection model at 1.6 mg/kg, ip administered every 24 hrs by 1-log killing experiment; format: functional; conditions: route intraperitoneal
# Staphylococcus aureus [7] = assay: AUC/MBC ratio of Staphylococcus aureus ATCC 25923 infected neutropenic mouse thigh infection model at 51.2 mg/kg, ip administered every 24 hrs by 1-log killing experiment; format: functional; conditions: route intraperitoneal
# Staphylococcus aureus [8] = assay: AUC/MBC ratio of Staphylococcus aureus Smith infected neutropenic mouse thigh infection model at 50.7 mg/kg, ip administered every 24 hrs by 1-log killing experiment; format: functional; conditions: route intraperitoneal
# Staphylococcus aureus [9] = assay: AUC/MBC ratio of methicillin-resistant Staphylococcus aureus infected neutropenic mouse thigh infection model at 53.5 mg/kg, ip administered every 24 hrs by 2-log killing experiment; format: functional; conditions: route intraperitoneal
# Streptococcus pneumoniae [10] = assay: AUC/MIC ratio of Streptococcus pneumoniae 1293 infected neutropenic mouse thigh infection model at 1.68 mg/kg, ip administered every 72 hrs by 2-log killing experiment; format: functional; conditions: route intraperitoneal
# Staphylococcus aureus [11] = assay: AUC/MBC ratio of Staphylococcus aureus 33591 infected neutropenic mouse thigh infection model at 114 mg/kg, ip administered every 72 hrs by 2-log killing experiment; format: functional; conditions: route intraperitoneal
# Staphylococcus aureus [12] = assay: AUC/MBC ratio of methicillin-resistant Staphylococcus aureus infected neutropenic mouse thigh infection model at 85 mg/kg, ip administered every 72 hrs by 2-log killing experiment; format: functional; conditions: route intraperitoneal
# Staphylococcus aureus [13] = assay: AUC/MBC ratio of Staphylococcus aureus 307109 infected neutropenic mouse thigh infection model at 37 mg/kg, ip administered every 72 hrs by 2-log killing experiment; format: functional; conditions: route intraperitoneal
# [14] = Half life in bacterial pathogen-infected neutropenic Swiss ICR mouse thigh infection model at 40 mg/kg, ip; format: ADME, organism-based; design: dose 40 mg/kg, route intraperitoneal; conditions: in vivo
# Method in brief: (§1)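 Thigh-infected neutropenic mice received single intraperitoneal doses (2.5, 5, 10, 20, 40, 80 mg/kg; 0.2 ml/dose). Blood was drawn by retroorbital aspiration from groups of three mice at 0.5, 1, 2, 4, 6, 24, 48, 72 and 96 h. Plasma levels were measured by microbiologic assay with Bacillus subtilis (detection limit 0.10 mg/liter). Noncompartmental analysis was used: half-life by linear least-squares regression, AUC by trapezoidal rule.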
# Serum = assay: Protein binding in Staphylococcus aureus infected neutropenic mouse serum; format: ADME, organism-based; conditions: in vivo
# Method in brief: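 MICs for S. aureus ATCC 25923 and an MRSA strain were compared in broth, heat-treated (100°C, 30 min) 95% mouse serum and 95% serum ultrafiltrate, using arithmetic dilutions of 0.02 mg/liter per tube. Bound fraction = (MIC in serum − MIC in ultrafiltrate)/MIC in serum.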
# Streptococcus pneumoniae [15] = assay: Bactericidal activity against penicillin-susceptible Streptococcus pneumoniae ATCC 10813 infected neutropenic Swiss ICR mouse thigh infection model assessed as drug level causing 2-log reduction of bacterial count at 0.71 mg/kg, ip dosed every 72 hrs; format: functional; conditions: route intraperitoneal
# Method in brief: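 Neutropenic mice (cyclophosphamide ip 150 mg/kg day −4, 100 mg/kg day −1, then every 48 h) received 0.1 ml log-phase inoculum per thigh under halothane. Intraperitoneal dalbavancin started 2 h later and was given for 6 days at q12h, q24h, q36h or q72h, two mice per regimen. Thigh CFU were counted at 144 h. Endpoint doses relative to start-of-therapy counts came from Hill-model nonlinear regression and are expressed per 24 h.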
# Streptococcus pneumoniae [16] = assay: Bactericidal activity in Streptococcus pneumoniae ATCC 10813 infected non-neutropenic mouse thigh infection model assessed as drug level causing 1-log reduction of bacterial count at 2.03 mg/kg/6days; format: functional
# Streptococcus pneumoniae [17] = assay: Bactericidal activity in Streptococcus pneumoniae ATCC 10813 infected non-neutropenic mouse thigh infection model assessed as drug level causing 2-log reduction of bacterial count at 2.03 mg/kg/6days; format: functional
# Streptococcus pneumoniae [18] = assay: Bactericidal activity in Streptococcus pneumoniae ATCC 10813 infected neutropenic mouse thigh infection model assessed as drug level causing 2-log reduction of bacterial count at 4.13 mg/kg/6days; format: functional
# Streptococcus pneumoniae [19] = assay: Antibacterial activity against Streptococcus pneumoniae 1325 by microdilution method; format: functional
# Method in brief: (§2)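 MIC and MBC were determined by CLSI broth microdilution, in duplicate on at least two occasions. Staphylococci were grown in Mueller-Hinton broth and agar; pneumococci were plated on sheep blood agar.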
# Streptococcus pneumoniae [20] = assay: Antibacterial activity against Streptococcus pneumoniae ATCC 10813 by microdilution method; format: functional; method in brief: as §2
# Staphylococcus aureus [21] = assay: Antibacterial activity against Staphylococcus aureus 31005 by microdilution method; format: functional; method in brief: as §2
# Staphylococcus aureus [22] = assay: Antibacterial activity against Staphylococcus aureus 307109 by microdilution method; format: functional; method in brief: as §2
# [23] = Half life in bacterial pathogen-infected neutropenic Swiss ICR mouse thigh infection model at 2.5 mg/kg, ip; format: ADME, organism-based; design: dose 2.5 mg/kg, route intraperitoneal; conditions: in vivo
# Method in brief: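 Single ip dose (0.2 ml) given to thigh-infected neutropenic ICR Swiss mice. Retro-orbital blood taken from groups of three at 0.5–96 h; plasma assayed microbiologically with Bacillus subtilis (detection limit 0.10 mg/liter). Half-life derived by linear least-squares regression within a noncompartmental analysis.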
# [24] = AUC in bacterial pathogen-infected neutropenic Swiss ICR mouse thigh infection model at 5 mg/kg, ip; format: ADME, organism-based; design: dose 5 mg/kg, route intraperitoneal; conditions: in vivo; method in brief: as §1
# [25] = Cmax in bacterial pathogen-infected neutropenic Swiss ICR mouse thigh infection model at 5 mg/kg, ip; format: ADME, organism-based; design: dose 5 mg/kg, route intraperitoneal; conditions: in vivo; method in brief: as §1
# [26] = Cmax in bacterial pathogen-infected neutropenic Swiss ICR mouse thigh infection model at 10 mg/kg, ip; format: ADME, organism-based; design: dose 10 mg/kg, route intraperitoneal; conditions: in vivo; method in brief: as §1
# [27] = Half life in bacterial pathogen-infected neutropenic Swiss ICR mouse thigh infection model at 20 mg/kg, ip; format: ADME, organism-based; design: dose 20 mg/kg, route intraperitoneal; conditions: in vivo; method in brief: as §1
# [28] = Cmax in bacterial pathogen-infected neutropenic Swiss ICR mouse thigh infection model at 20 mg/kg, ip; format: ADME, organism-based; design: dose 20 mg/kg, route intraperitoneal; conditions: in vivo; method in brief: as §1
# Streptococcus pneumoniae [29] = assay: Bactericidal activity in ip dosed penicillin-susceptible Streptococcus pneumoniae ATCC 10813 infected neutropenic mouse thigh infection model assessed as reduction of colony count after 48 hrs by time kill study; format: functional, Thigh muscle
# Method in brief: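 Neutropenic mice with thigh infection treated 2 h post-inoculation with single ip doses of 0.625, 1.25, 2.5, 5 or 10 mg/kg. Two mice per time point, sampled 0.5–96 h, with untreated controls. Thighs processed for CFU, reported as mean ± standard deviation log10 CFU/thigh.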
smiles,measurement,setting,value
CN[C@H]1C(=O)N[C@@H]2Cc3ccc(cc3)Oc3cc4cc(c3O[C@@H]3O[C@H](C(=O)O)[C@@H](O)[C@H](O)[C@H]3NC(=O)CCCCCCCCC(C)C)Oc3ccc(cc3Cl)[C@@H](O)[C@@H]3NC(=O)[C@H](NC(=O)[C@@H]4NC(=O)[C@@H](NC2=O)c2cc(cc(O)c2Cl)Oc2cc1ccc2O)c1ccc(O)c(c1)-c1c(O[C@H]2O[C@H](CO)[C@@H](O)[C@H](O)[C@@H]2O)cc(O)cc1[C@@H](C(=O)NCCCN(C)C)NC3=O [DALBAVANCIN],Activity,Staphylococcus aureus [1],128
same,RatioAUC/MIC,Streptococcus pneumoniae [2],29
same,RatioAUC/MIC,Streptococcus pneumoniae [3],18
same,RatioAUC/MIC,Staphylococcus aureus [4],374
same,RatioAUC/MIC,Staphylococcus aureus [5],94
same,RatioAUC/MIC,Streptococcus pneumoniae [6],31.8
same,Ratio,Staphylococcus aureus [7],60
same,Ratio,Staphylococcus aureus [8],119
same,Ratio,Staphylococcus aureus [9],125
same,RatioAUC/MIC,Streptococcus pneumoniae [10],23.8
same,Ratio,Staphylococcus aureus [11],94
same,Ratio,Staphylococcus aureus [12],70
same,Ratio,Staphylococcus aureus [13],14.6
same,half-life,[14],9.7 h
same,Activity,Serum,98.4%
same,Activity,Streptococcus pneumoniae [15],0.82
same,Activity,Streptococcus pneumoniae [16],2.35
same,Activity,Streptococcus pneumoniae [17],2.66
same,Activity,Streptococcus pneumoniae [18],4.62
same,MBC,Streptococcus pneumoniae [19],0.008 µg/mL
same,MIC,Streptococcus pneumoniae [19],0.008 µg/mL
same,MBC,Streptococcus pneumoniae [20],0.03 µg/mL
same,MIC,Streptococcus pneumoniae [20],0.03 µg/mL
same,MBC,Staphylococcus aureus [21],0.12 µg/mL
same,MIC,Staphylococcus aureus [21],0.06 µg/mL
same,MBC,Staphylococcus aureus [22],0.12 µg/mL
same,MIC,Staphylococcus aureus [22],0.06 µg/mL
same,half-life,[23],13.1 h
same,AUC,[24],285 µg·h/mL
same,Cmax,[25],29000 ng/mL
same,Cmax,[26],34800 ng/mL
same,half-life,[27],7.6 h
same,Cmax,[28],190000 ng/mL
same,Activity,Streptococcus pneumoniae [29],4
